Experimental data published in ChEMBL document CHEMBL1275595, “Antimicrobial activity of a halocidin-derived peptide resistant to attacks by proteases” (2010).
≈ marks a conversion by molar mass, not a printed value. Calls of active or inactive are those of the source. No cut-off for these calls is given here. Bridge positions count the residues as written; N and C are the ends. Peptide text beside a SMILES is read from it. I, II: the chains in the order shown.

Legend:
[1] = system: Pseudomonas aeruginosa; test: Antimicrobial activity against multidrug-resistant Pseudomonas aeruginosa CCARM 2161 after 18 hrs by broth dilution method; type: functional; settings: CCARM 2161, 18 h
How it was run: (§1)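 Broth dilution per CLSI. Bacteria were grown overnight to stationary phase in Mueller-Hinton broth and diluted in fresh MHB to 2 × 10^5 CFU/ml. Stocks at 640 μg/ml in 0.01% acetic acid were 2-fold serially diluted to 10 μg/ml, and 11 μl was added to 100 μl of bacteria. After 18 h at 37°C, MIC was the lowest concentration with no visible turbidity. Run in triplicate.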

[2] = system: Enterococcus faecium; test: Antimicrobial activity against vancomycin-resistant Enterococcus faecium CCARM 5028 after 18 hrs by broth dilution method; type: functional; settings: CCARM 5028, 18 h; how it was run: as §1
[3] = system: Staphylococcus aureus; test: Antimicrobial activity against methicillin-resistant Staphylococcus aureus CCARM 3696 after 18 hrs by broth dilution method; type: functional; settings: CCARM 3696, 18 h; how it was run: as §1
[4] = system: Bacillus subtilis; test: Antimicrobial activity against Bacillus subtilis KCTC 2213 after 18 hrs by broth dilution method; type: functional; settings: KCTC 2213, 18 h
How it was run: (§2)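 Broth microdilution following CLSI recommendations. Bacteria were grown overnight to stationary phase in Mueller-Hinton broth, then diluted in fresh MHB to 2 × 10^5 CFU/ml. Peptide or antibiotic stocks of 640 μg/ml in 0.01% acetic acid were serially 2-fold diluted to 10 μg/ml, and each was added to the bacterial suspension at 11 μl per 100 μl. Plates were incubated 18 h at 37°C. MIC was taken as the lowest concentration giving no visible turbidity, in triplicate.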

[5] = system: Staphylococcus aureus; test: Antimicrobial activity against methicillin-resistant Staphylococcus aureus CCARM 3696 by radial diffusion assay incubated with Pseudomonas aeruginosa Culture supernatant for 1 hr; type: functional, organism-based
[6] = system: Staphylococcus aureus; test: Antimicrobial activity against methicillin-resistant Staphylococcus aureus CCARM 3696 by radial diffusion assay incubated with matrix metalloprotease 7 for 5 mins; type: functional, organism-based
[7] = system: Staphylococcus aureus; test: Antimicrobial activity against methicillin-resistant Staphylococcus aureus CCARM 3696 by radial diffusion assay incubated with Staphylococcus aureus Culture supernatant for 1 hr; type: functional, organism-based
[8] = system: Escherichia coli; test: Antimicrobial activity against Escherichia coli KCTC 1039 after 18 hrs by broth dilution method; type: functional; settings: KCTC 1039, 18 h; how it was run: as §2
[9] = system: Salmonella enterica; test: Antimicrobial activity against Salmonella enterica KCTC 2930 after 18 hrs by broth dilution method; type: functional; settings: KCTC 2930, 18 h; how it was run: as §2
[10] = system: Micrococcus luteus; test: Antimicrobial activity against Micrococcus luteus KCTC 9341 after 18 hrs by broth dilution method; type: functional; settings: KCTC 9341, 18 h; how it was run: as §2
[11] = system: Staphylococcus aureus; test: Antimicrobial activity against methicillin-resistant Staphylococcus aureus CCARM 3696 by colony count assay incubated with trypsin for 20 mins; type: functional, organism-based
How it was run: (§3)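 Peptide (20 μg) was incubated at 37°C with 50 nM trypsin in 100 μl of 10 mM sodium phosphate, then heated 10 min at 80°C and cooled. MRSA (100 μl, 2 × 10^7 CFU/ml) was added for 5 min. Aliquots were plated on TSA (1.5% agarose, 3% TSB in NaP) and counted after overnight growth at 37°C. Read-out was CFU/ml; repeated three times on different days.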

[12] = system: Staphylococcus aureus; test: Antimicrobial activity against methicillin-resistant Staphylococcus aureus CCARM 3696 by colony count assay incubated with trypsin for 10 mins; type: functional, organism-based; how it was run: as §3
[13] = system: Staphylococcus aureus; test: Antimicrobial activity against methicillin-resistant Staphylococcus aureus CCARM 3696 by colony count assay incubated with trypsin for 1 hr; type: functional, organism-based; how it was run: as §3
[14] = system: Citrobacter freundii; test: Antimicrobial activity against Citrobacter freundii KCTC 2359 after 18 hrs by broth dilution method; type: functional; settings: KCTC 2359, 18 h; how it was run: as §2
[15] = system: Klebsiella oxytoca; test: Antimicrobial activity against Klebsiella oxytoca KCTC 1686 after 18 hrs by broth dilution method; type: functional; settings: KCTC 1686, 18 h; how it was run: as §2
[16] = system: Listeria monocytogenes; test: Antimicrobial activity against Listeria monocytogenes KCTC 19111 after 18 hrs by broth dilution method; type: functional; settings: KCTC 19111, 18 h; how it was run: as §2
[17] = system: Staphylococcus aureus; test: Antimicrobial activity against methicillin-resistant Staphylococcus aureus CCARM 3696 by radial diffusion assay incubated with chymotrypsin for 1 hr; type: functional, organism-based
[18] = system: Staphylococcus aureus; test: Antimicrobial activity against methicillin-resistant Staphylococcus aureus CCARM 3696 by radial diffusion assay incubated with trypsin; type: functional, organism-based
[19] = system: Staphylococcus aureus; test: Antimicrobial activity against methicillin-resistant Staphylococcus aureus CCARM 3696 by radial diffusion assay incubated with matrix metalloprotease 7 for 1 hr; type: functional, organism-based
[20] = system: Staphylococcus aureus; test: Antimicrobial activity against methicillin-resistant Staphylococcus aureus CCARM 3696 by radial diffusion assay incubated with human wound fluid for 1 hr; type: functional, organism-based
[21] = system: Staphylococcus aureus; test: Antimicrobial activity against methicillin-resistant Staphylococcus aureus CCARM 3696 by radial diffusion assay incubated with chymotrypsin; type: functional, organism-based
[22] = system: Staphylococcus aureus; test: Antimicrobial activity against methicillin-resistant Staphylococcus aureus CCARM 3696 by radial diffusion assay incubated with human wound fluid for 4 hrs; type: functional, organism-based

Structure (SMILES)	MIC [1]	MIC [2]	MIC [3]	MIC [4]	Activity [5]	Activity [6]	Activity [7]	MIC [8]	MIC [9]	MIC [10]	Activity [11]	Activity [12]	Activity [13]	MIC [14]	MIC [15]	MIC [16]	Activity [17]	Activity [19]	also measured
CC[C@H](C)[C@H](NC(=O)[C@H](CCCCN)NC(=O)[C@H](CCC(=O)O)NC(=O)[C@H](CCCCN)NC(=O)[C@H](CO)NC(=O)[C@H](CCCCN)NC(=O)[C@H](CCCNC(=N)N)NC(=O)[C@H](Cc1ccccc1)NC(=O)[C@H](Cc1ccccc1)NC(=O)[C@H](CC(=O)O)NC(=O)CNC(=O)[C@H](CC(C)C)NC(=O)[C@@H](N)CC(C)C)C(=O)NCC(=O)N[C@@H](CCCCN)C(=O)N[C@@H](CCC(=O)O)C(=O)N[C@@H](Cc1ccccc1)C(=O)N[C@@H](CCCCN)C(=O)N[C@@H](CCCNC(=N)N)C(=O)N[C@H](C(=O)N[C@H](C(=O)N[C@@H](CCC(N)=O)C(=O)N[C@@H](CCCNC(=N)N)C(=O)N[C@H](C(=O)N[C@@H](CCCCN)C(=O)N[C@@H](CC(=O)O)C(=O)N[C@@H](Cc1ccccc1)C(=O)N[C@@H](CC(C)C)C(=O)N[C@@H](CCCNC(=N)N)C(=O)N[C@@H](CC(N)=O)C(=O)N[C@@H](CC(C)C)C(=O)N[C@H](C(=O)N1CCC[C@H]1C(=O)N[C@@H](CCCNC(=N)N)C(=O)N[C@H](C(=O)N[C@@H](CCC(=O)O)C(=O)N[C@@H](CO)C(=O)O)[C@@H](C)O)C(C)C)[C@@H](C)CC)C(C)C)[C@@H](C)CC [CATHELICIDIN]	> 64 µg/mL	32 µg/mL (≈ 7.12 µM)	> 64 µg/mL	8 µg/mL (≈ 1.78 µM)	inactive	inactive	inactive	32 µg/mL (≈ 7.12 µM)	> 64 µg/mL	> 64 µg/mL	inactive	inactive	Active	64 µg/mL (≈ 14.2 µM)	> 64 µg/mL	32 µg/mL (≈ 7.12 µM)			
CC[C@H](C)[C@H](NC(=O)CN)C(=O)NCC(=O)N[C@@H](CCCCN)C(=O)N[C@@H](Cc1ccccc1)C(=O)N[C@@H](CC(C)C)C(=O)N[C@@H](CCCCN)C(=O)N[C@@H](CCCCN)C(=O)N[C@@H](C)C(=O)N[C@@H](CCCCN)C(=O)N[C@@H](CCCCN)C(=O)N[C@@H](Cc1ccccc1)C(=O)NCC(=O)N[C@@H](CCCCN)C(=O)N[C@@H](C)C(=O)N[C@@H](Cc1ccccc1)C(=O)N[C@H](C(=O)N[C@@H](CCCCN)C(=O)N[C@H](C(=O)N[C@@H](CC(C)C)C(=O)N[C@@H](CCCCN)C(=O)N[C@@H](CCCCN)C(N)=O)[C@@H](C)CC)C(C)C [PEXIGANAN] (H-GIGKFLKKAKKFGKAFVKILKK-NH2)	8 µg/mL (≈ 3.23 µM)	8 µg/mL (≈ 3.23 µM)	16 µg/mL (≈ 6.46 µM)	4 µg/mL (≈ 1.61 µM)	inactive	inactive	inactive	4 µg/mL (≈ 1.61 µM)	8 µg/mL (≈ 3.23 µM)	8 µg/mL (≈ 3.23 µM)	inactive	inactive	Active	8 µg/mL (≈ 3.23 µM)	8 µg/mL (≈ 3.23 µM)	16 µg/mL (≈ 6.46 µM)			
CC(C)C[C@H](NC(=O)CNC(=O)[C@H](Cc1cnc[nH]1)NC(=O)[C@H](Cc1cnc[nH]1)NC(=O)[C@H](CC(C)C)NC(=O)[C@H](CC(C)C)NC(=O)[C@H](C)NC(=O)[C@H](CCCCN)NC(=O)[C@H](CCCCN)NC(=O)[C@H](Cc1c[nH]c2ccccc12)NC(=O)[C@@H](N)CCCCN)C(=O)N[C@@H](CC(N)=O)C(=O)N[C@@H](CSSC[C@H](NC(=O)[C@H](CC(N)=O)NC(=O)[C@H](CC(C)C)NC(=O)CNC(=O)[C@H](Cc1cnc[nH]1)NC(=O)[C@H](Cc1cnc[nH]1)NC(=O)[C@H](CC(C)C)NC(=O)[C@H](CC(C)C)NC(=O)[C@H](C)NC(=O)[C@H](CCCCN)NC(=O)[C@H](CCCCN)NC(=O)[C@H](Cc1c[nH]c2ccccc12)NC(=O)[C@@H](N)CCCCN)C(=O)N[C@@H](C)C(=O)N[C@@H](CCCCN)C(=O)NCC(=O)N[C@H](C(=O)N[C@@H](CC(C)C)C(=O)N[C@@H](C)C(=O)O)C(C)C)C(=O)N[C@@H](C)C(=O)N[C@@H](CCCCN)C(=O)NCC(=O)N[C@H](C(=O)N[C@@H](CC(C)C)C(=O)N[C@@H](C)C(N)=O)C(C)C (I: H-KWKKALLHHGLNCAKGVLA-NH2 / II: H-KWKKALLHHGLNCAKGVLA-OH; disulfide I:13-II:13)	4 µg/mL (≈ 0.959 µM)	2 µg/mL (≈ 0.479 µM)	4 µg/mL (≈ 0.959 µM)	2 µg/mL (≈ 0.479 µM)	inactive		inactive	2 µg/mL (≈ 0.479 µM)	2 µg/mL (≈ 0.479 µM)	4 µg/mL (≈ 0.959 µM)	inactive	inactive	Active	4 µg/mL (≈ 0.959 µM)	2 µg/mL (≈ 0.479 µM)	2 µg/mL (≈ 0.479 µM)	Active	Active	Activity [18]: inactive
CC(C)C[C@H](NC(=O)CNC(=O)[C@H](Cc1cnc[nH]1)NC(=O)[C@H](Cc1cnc[nH]1)NC(=O)[C@H](CC(C)C)NC(=O)[C@H](CC(C)C)NC(=O)[C@H](C)NC(=O)[C@H](CC(N)=O)NC(=O)[C@H](CC(C)C)NC(=O)[C@H](Cc1c[nH]c2ccccc12)NC(=O)[C@@H](N)CCCCN)C(=O)N[C@@H](CC(N)=O)C(=O)N[C@@H](CSSC[C@H](NC(=O)[C@H](CC(N)=O)NC(=O)[C@H](CC(C)C)NC(=O)CNC(=O)[C@H](Cc1cnc[nH]1)NC(=O)[C@H](Cc1cnc[nH]1)NC(=O)[C@H](CC(C)C)NC(=O)[C@H](CC(C)C)NC(=O)[C@H](C)NC(=O)[C@H](CC(N)=O)NC(=O)[C@H](CC(C)C)NC(=O)[C@H](Cc1c[nH]c2ccccc12)NC(=O)[C@@H](N)CCCCN)C(=O)N[C@@H](C)C(=O)N[C@@H](CCCCN)C(=O)NCC(=O)N[C@H](C(=O)N[C@@H](CC(C)C)C(=O)N[C@@H](C)C(N)=O)C(C)C)C(=O)N[C@@H](C)C(=O)N[C@@H](CCCCN)C(=O)NCC(=O)N[C@H](C(=O)N[C@@H](CC(C)C)C(=O)N[C@@H](C)C(N)=O)C(C)C (I: H-KWLNALLHHGLNCAKGVLA-NH2 / II: H-KWLNALLHHGLNCAKGVLA-NH2; disulfide I:13-II:13)	4 µg/mL (≈ 0.973 µM)	2 µg/mL (≈ 0.486 µM)	4 µg/mL (≈ 0.973 µM)	2 µg/mL (≈ 0.486 µM)	Active		Active	4 µg/mL (≈ 0.973 µM)	4 µg/mL (≈ 0.973 µM)	4 µg/mL (≈ 0.973 µM)				4 µg/mL (≈ 0.973 µM)	4 µg/mL (≈ 0.973 µM)	4 µg/mL (≈ 0.973 µM)	Active	Active	Activity [20]: Active; Activity [21]: Active; Activity [22]: Active
